These results are taken from the array DNA melting data of Ke et al. (doi:10.1101/2024.01.08.574731).

The nature of data set [1]: folding enthalpy; higher = less favourable; fluorescence melt of hairpins on a sequencing array, two-state fit. As to conditions: sodium 0.088 M. The essentials:
(§1)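 Folding enthalpy and melting temperature were estimated with bootstrapped two-state fits and combined across four replicates by inverse-variance weighting, with fitted temperatures raised by 9.35 °C to match UV melts. The data were Cy3 fluorescence of library hairpins, with annealed Cy3 and quencher oligos, on a sequenced MiSeq flow cell in 50 mM Na-HEPES pH 8.0, 25 mM NaCl, imaged in 2.5 °C steps up to 60 °C and normalised to pre-quench Cy3 and control constructs.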

Data set [2] can be described thus: melting temperature; fluorescence melt of hairpins on a sequencing array, two-state fit, raised by 9.35 °C to match UV melts. The conditions noted are these: sodium 0.088 M. The essentials:
as §1

Take GTCGCTGGAAACAGCAAC ((.((((....)))).)): the folding enthalpy in data set [1] is -15 kcal/mol. In data set [2], the Tm worked out at 41.7 °C.
As to GTCGCTGGAAACGGTGAC (((.(.(....).).))), the folding enthalpy in data set [1] was -28.6 kcal/mol. Further, the Tm in data set [2] stood at 44.2 °C.
The like results for GTCGGAACGAAAGTTGAC (((..(((....)))))) were, in that order, -10.8 kcal/mol and 32.7 °C.
Take GTCGGAGCGAAAGCTGAC (((..(((....)))))): the folding enthalpy in data set [1] was -22.1 kcal/mol. For the same sequence, in data set [2], the Tm is 44.3 °C.
For the sequence GTCGGAGGAAACTTCGAC ((((.((....)).)))), the folding enthalpy in data set [1] was -47.7 kcal/mol. Further, the Tm in data set [2] was determined as 51 °C.
The like results for GTCGGCGAAAGCCAAGAC ((((((....)))..))) were, in that order, -15.2 kcal/mol and 49.9 °C.
Turning to GTCGGCGAAAGCCAGGAC ((((((....)))..))), the folding enthalpy in data set [1] was -13.7 kcal/mol. Besides, the Tm in data set [2] was determined as 49.9 °C.
The like results for GTCGGCGAAAGCCCAGAC ((((((....)))..))) were, in that order, -13.5 kcal/mol and 42.7 °C.
The matching figures for GTCGGCGAAAGCCCGAC ((((((....))).))): -21.9 kcal/mol and 64.7 °C.
In the case of GTCGGCGAAAGCCCGGAC ((((((....)))..))), the folding enthalpy in data set [1] was -14.2 kcal/mol. For the same sequence, the Tm in data set [2] is 42.4 °C.
Take GTCGGCGAAAGCCTCGAC ((((((....)))..))): in data set [1], the folding enthalpy is -14.7 kcal/mol. The Tm in data set [2] came out at 42.4 °C.
Consider GTCGGCGGAAACACCGAC (((((.(....).))))), for which the folding enthalpy in data set [1] was -37.9 kcal/mol. Moreover, the Tm in data set [2] was 55.3 °C.
For the sequence GTCGGCGGAAACGCCAAC ((.((((....)))).)), in data set [1], the folding enthalpy was -12.7 kcal/mol. Moreover, the Tm in data set [2] turned out to be 48.2 °C.
As to GTCGGCGGAAACGCTGAC (((.(((....))).))), the folding enthalpy in data set [1] is -39.3 kcal/mol. Moreover, the Tm in data set [2] is 63.1 °C.
GTCGGCGGAAACGCTGGC (.(.(((....))).).): the folding enthalpy in data set [1] was -21.2 kcal/mol. Moreover, in data set [2], the Tm was determined as 50.5 °C.
With GTCGGGCCGAAAGGCGAC (((..(((....)))))), the folding enthalpy in data set [1] was -14.5 kcal/mol. For the same sequence, the Tm in data set [2] worked out at 51 °C.
As to GTCGGGCGAAAGCCGGAC (((.(((....))).))), the folding enthalpy in data set [1] was -27.7 kcal/mol. Further, the Tm in data set [2] came out at 67.7 °C.
Take GTCGGGGGAAACCCCGGC (.(((((....))))).): the folding enthalpy in data set [1] was -22 kcal/mol. In addition, the Tm in data set [2] came to 62.5 °C.
Consider GTCGGGTCGAAAGACGAC (((..(((....)))))), for which the folding enthalpy in data set [1] is -19.8 kcal/mol. For the same sequence, the Tm in data set [2] stood at 47.4 °C.
The matching figures for GTCGGTGCGAAAGCAGAC (((..(((....)))))): -14.2 kcal/mol and 45.2 °C.
GTCGTAGAAATACGAC ((((((....)))))): in data set [1], the folding enthalpy is -38 kcal/mol. In data set [2], the Tm amounted to 56 °C.
Take GTCGTATCGAAAGATGAC (((..(((....)))))): in data set [1], the folding enthalpy was -20 kcal/mol. Moreover, the Tm in data set [2] stood at 34.1 °C.
With GTCGTCGAAAGACAAGAC ((((((....)))..))), in data set [1], the folding enthalpy was -20 kcal/mol. The Tm in data set [2] is 44.7 °C.
Take GTCGTCGAAAGACACGAC ((((((....)))..))): the folding enthalpy in data set [1] is -16.7 kcal/mol. Moreover, the Tm in data set [2] is 48.1 °C.
With GTCGTCGAAAGACGGGAC ((((((....)))..))), the folding enthalpy in data set [1] is -10.3 kcal/mol. In data set [2], the Tm was determined as 41.4 °C.
Take GTCGTGCGAAAGCAGGAC (((.(((....))).))): the folding enthalpy in data set [1] was -35.9 kcal/mol. In addition, in data set [2], the Tm was 64.5 °C.
As for GTCGTTCCGAAAGGAGAC (((..(((....)))))), the folding enthalpy in data set [1] is -22 kcal/mol. Besides, the Tm in data set [2] is 35.1 °C.
GTCGTTCGAAAGAAGGAC (((.(((....))).))): the folding enthalpy in data set [1] is -38.1 kcal/mol. Also, the Tm in data set [2] is 52.2 °C.
In the case of GTCGTTGAAAAACGAC ((((((....)))))), in data set [1], the folding enthalpy is -35.2 kcal/mol. Also, the Tm in data set [2] is 61.6 °C.
Take GTCGTTGGAAACAACAAC ((.((((....)))).)): the folding enthalpy in data set [1] was -17.7 kcal/mol. In addition, in data set [2], the Tm is 34.8 °C.
Regarding GTCGTTGGAAACAACGAC (((((((....))))))), the folding enthalpy in data set [1] is -41.6 kcal/mol. For the same sequence, the Tm in data set [2] was determined as 67.6 °C.
For the sequence GTCGTTGGAAACAACGGC (.(((((....))))).), the folding enthalpy in data set [1] was -39.6 kcal/mol. For the same sequence, in data set [2], the Tm stood at 55.1 °C.
For GTCGTTGGAAACAGTGAC (((..((....))..))), the folding enthalpy in data set [1] is -13.5 kcal/mol. In addition, in data set [2], the Tm was 32.4 °C.
The like results for GTCTAAACGAAAGTTGAC (((..(((....)))))) were, in that order, -17.7 kcal/mol and 34.5 °C.
Turning to GTCTAACGAAAGTTGAC (((.(((....)))))), the folding enthalpy in data set [1] is -24.9 kcal/mol. The Tm in data set [2] stood at 43.6 °C.
Regarding GTCTAACGAAAGTTGGAC (((.(((....))).))), in data set [1], the folding enthalpy was -19.8 kcal/mol. Moreover, the Tm in data set [2] was determined as 52 °C.
Regarding GTCTAACGAAAGTTTGAC (((.(((....))).))), in data set [1], the folding enthalpy is -36.7 kcal/mol. In data set [2], the Tm is 47.6 °C.
The matching figures for GTCTAAGAAATTAGAC ((((((....)))))): -25.8 kcal/mol and 40.4 °C.
As to GTCTAAGGAAACTTGGAC (((.(((....))).))), the folding enthalpy in data set [1] was -21.9 kcal/mol. Further, the Tm in data set [2] turned out to be 40.2 °C.
GTCTAATCGAAAGATGAC (((..(((....)))))): the folding enthalpy in data set [1] was -14.8 kcal/mol. Besides, the Tm in data set [2] amounted to 31.6 °C.
GTCTACCCGAAAGGGGAC (((..(((....)))))): the folding enthalpy in data set [1] was -13.8 kcal/mol. Moreover, the Tm in data set [2] amounted to 36.2 °C.
Regarding GTCTACCGAAAGGTGGAC (((.(((....))).))), in data set [1], the folding enthalpy was -41.5 kcal/mol. Further, the Tm in data set [2] stood at 60.6 °C.
As to GTCTACGAAAGTAAGAC ((((((....))).))), in data set [1], the folding enthalpy is -24.2 kcal/mol. Moreover, the Tm in data set [2] is 46.5 °C.
For GTCTACGAAAGTAATGAC ((((((....)))..))), the folding enthalpy in data set [1] is -17.6 kcal/mol. The Tm in data set [2] is 30.7 °C.
The matching figures for GTCTACGAAAGTAGGGAC ((((((....)))..))): -16.2 kcal/mol and 32.3 °C.
Regarding GTCTACGAAAGTATAGAC ((((((....)))..))), the folding enthalpy in data set [1] is -24.4 kcal/mol. Moreover, in data set [2], the Tm came to 36.2 °C.
With GTCTACGGAAACGTAGGC (.(((((....))))).), the folding enthalpy in data set [1] was -29.2 kcal/mol. Further, in data set [2], the Tm was 51.2 °C.
Take GTCTAGGAAACTAGAC ((((((....)))))): the folding enthalpy in data set [1] is -39.2 kcal/mol. In addition, in data set [2], the Tm is 50.8 °C.
GTCTAGGGAAACCTAGAC (((((((....))))))): the folding enthalpy in data set [1] was -40.4 kcal/mol. Moreover, the Tm in data set [2] stood at 56.2 °C.
As to GTCTAGGGAAACCTGGAC (((.(((....))).))), the folding enthalpy in data set [1] was -30.2 kcal/mol. For the same sequence, the Tm in data set [2] is 47.4 °C.
The matching figures for GTCTATACGAAAGTAGAC (((..(((....)))))): -21.8 kcal/mol and 36.7 °C.
For the sequence GTCTATGGAAACATAGAC (((((((....))))))), the folding enthalpy in data set [1] is -42.7 kcal/mol. In addition, in data set [2], the Tm was found to be 54.9 °C.
The matching figures for GTCTATGGAAACGTAGAC (((((.(....).))))): -31.8 kcal/mol and 43.7 °C.
Take GTCTCCACGAAAGTGGAC (((..(((....)))))): the folding enthalpy in data set [1] is -7.36 kcal/mol. The Tm in data set [2] came out at 32.2 °C.
GTCTCCCGAAAGGGGAC (((.(((....)))))): the folding enthalpy in data set [1] was -31.4 kcal/mol. Further, the Tm in data set [2] was determined as 54.8 °C.
